ChEMBL document CHEMBL1139344, “Antagonists of the human A(2A) adenosine receptor. 4. Design, synthesis, and preclinical evaluation of 7-aryltriazolo[4,5-d]pyrimidines” (J Med Chem, 2009)
Values after ≈ are worked out from the molar mass of the structure shown. Active and inactive are the calls of the source. No cut-off for these calls is given here.

Columns and labels:
Adenosine receptor A2a = Adenosine receptor A2a (Homo sapiens, UniProt P29274); experiment: Displacement of radioligand from human recombinant adenosine A2A receptor at 21 degC after 90 mins by cell-based microplate scintillation counting
Adenosine receptor A1 = biological target: T1, Adenosine receptor A1 (Homo sapiens, UniProt P30542); experiment: Displacement of radioligand from human recombinant adenosine A1 receptor at 21 degC after 90 mins by cell-based microplate scintillation counting
T1 sequence (P30542 whole entry): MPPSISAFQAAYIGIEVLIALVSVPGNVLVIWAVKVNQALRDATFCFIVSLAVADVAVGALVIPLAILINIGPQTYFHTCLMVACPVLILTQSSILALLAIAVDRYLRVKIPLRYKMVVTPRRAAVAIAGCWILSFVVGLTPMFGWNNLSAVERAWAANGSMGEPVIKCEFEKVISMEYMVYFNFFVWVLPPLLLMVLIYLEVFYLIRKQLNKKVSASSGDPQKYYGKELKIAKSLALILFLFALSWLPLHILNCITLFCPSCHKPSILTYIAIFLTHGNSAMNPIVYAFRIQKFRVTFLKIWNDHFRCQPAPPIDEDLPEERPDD

Adenosine receptor A2b = biological target: T2, Adenosine receptor A2b (Homo sapiens, UniProt P29275); experiment: Displacement of radioligand from human recombinant adenosine A2B receptor at 21 degC after 60 mins by cell-based microplate scintillation counting
T2 sequence (P29275 whole entry): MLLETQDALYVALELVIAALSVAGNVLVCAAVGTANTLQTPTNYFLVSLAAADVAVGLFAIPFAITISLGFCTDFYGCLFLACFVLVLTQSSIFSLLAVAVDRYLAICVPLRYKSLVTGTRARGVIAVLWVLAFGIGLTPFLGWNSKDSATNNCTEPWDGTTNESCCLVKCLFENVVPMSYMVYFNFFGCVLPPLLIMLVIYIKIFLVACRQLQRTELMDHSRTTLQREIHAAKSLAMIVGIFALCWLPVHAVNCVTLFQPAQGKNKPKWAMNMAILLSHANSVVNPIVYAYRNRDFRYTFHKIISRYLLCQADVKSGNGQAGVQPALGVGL

Adenosine receptor A3 = biological target: T3, Adenosine receptor A3 (Homo sapiens, UniProt P0DMS8); experiment: Displacement of radioligand from human recombinant adenosine A3 receptor at 21 degC after 60 mins by cell-based microplate scintillation counting
T3 sequence (P0DMS8 whole entry): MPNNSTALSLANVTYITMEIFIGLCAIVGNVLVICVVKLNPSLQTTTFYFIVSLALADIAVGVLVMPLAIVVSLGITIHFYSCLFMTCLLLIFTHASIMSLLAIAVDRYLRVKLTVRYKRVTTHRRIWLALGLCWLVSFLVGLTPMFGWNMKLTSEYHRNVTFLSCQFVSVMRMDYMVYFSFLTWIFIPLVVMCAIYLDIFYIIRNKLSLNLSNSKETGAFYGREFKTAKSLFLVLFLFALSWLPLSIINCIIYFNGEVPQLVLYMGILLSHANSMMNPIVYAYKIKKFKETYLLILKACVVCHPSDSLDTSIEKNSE

Mus musculus = experiment: Reversal of haloperidol-induced hypolocomotion in TO mouse assessed as time spent for locomotor activity at 30 mg/kg, po administered 15 mins prior and measured for 60 mins; format: functional, organism-based; set-up: dose 30 mg/kg
Rattus norvegicus = experiment: Reversal of haloperidol-induced hypolocomotion in Sprague-Dawley rat assessed as time spent for locomotor activity at 30 mg/kg, po administered 120 mins prior and measured for 60 mins; format: functional, organism-based; set-up: dose 30 mg/kg
Liver microsomes = experiment: Metabolic stability in rat liver microsomes after 30 mins; format: ADME, Microsome; conditions: 0.5 h
How it was run: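 Turnover by rodent liver microsomes measured as percent turnover after 30 min.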

[1] = Aqueous solubility in phosphate buffered saline; format: physicochemical

Adenosine receptor A2a, sequence (P29274 whole entry): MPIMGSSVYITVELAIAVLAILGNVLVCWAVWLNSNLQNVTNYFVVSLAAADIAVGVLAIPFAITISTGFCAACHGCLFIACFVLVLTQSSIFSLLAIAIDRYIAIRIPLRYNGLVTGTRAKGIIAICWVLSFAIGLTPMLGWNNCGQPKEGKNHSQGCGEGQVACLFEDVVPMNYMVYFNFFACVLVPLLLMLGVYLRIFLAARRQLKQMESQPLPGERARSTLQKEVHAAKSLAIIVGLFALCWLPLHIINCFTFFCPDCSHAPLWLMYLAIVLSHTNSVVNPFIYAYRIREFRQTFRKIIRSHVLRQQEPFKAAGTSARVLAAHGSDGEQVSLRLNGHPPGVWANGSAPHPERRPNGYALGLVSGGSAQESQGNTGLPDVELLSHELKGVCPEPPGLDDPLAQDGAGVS

Compound	Ki (Adenosine receptor A2a)	Ki (Adenosine receptor A1)	Ki (Adenosine receptor A2b)	Ki (Adenosine receptor A3)	Stability (Liver microsomes)	solubility [1]	Activity (Mus musculus)	Activity (Rattus norvegicus)
Nc1ccc(Cn2nnc3c(-c4ccco4)nc(N)nc32)c(F)c1	0.0035 µM	0.19 µM	0.023 µM	0.685 µM	–	–	–	–
NCc1ccc(Cn2nnc3c(-c4ccco4)nc(N)nc32)cc1	0.241 µM	4.91 µM	0.916 µM	> 10 µM	–	–	–	–
Nc1nc(-c2ccco2)c2nnn(Cc3ccco3)c2n1	0.0088 µM	0.077 µM	0.192 µM	0.24 µM	–	–	–	–
Nc1nc(-c2ccco2)c2nnn(Cc3ccccc3[N+](=O)[O-])c2n1	0.0066 µM	0.4 µM	0.383 µM	0.168 µM	–	–	–	–
Nc1nc(-c2ccco2)c2nnn(Cc3cnccn3)c2n1	0.122 µM	1.17 µM	1.14 µM	2.22 µM	–	–	–	–
Nc1nc(-c2ccco2)c2nnn(Cc3cc(F)ccc3F)c2n1	0.0022 µM	0.098 µM	0.128 µM	0.45 µM	–	–	–	–
CC(=O)Nc1ccc(Cn2nnc3c(-c4ccco4)nc(N)nc32)cc1	0.116 µM	2.53 µM	0.443 µM	2.38 µM	–	–	–	–
Nc1nc(-c2ccco2)c2nnn(Cc3cccc(F)c3F)c2n1	0.0023 µM	0.11 µM	0.079 µM	0.619 µM	–	–	–	–
Nc1nc(-c2ccco2)c2nnn(CC3CCCCC3)c2n1	0.0085 µM	0.23 µM	0.634 µM	1.14 µM	–	–	–	–
Nc1nc(-c2ccco2)c2nnn(Cc3c(F)cccc3F)c2n1	0.0019 µM	0.042 µM	0.024 µM	0.203 µM	–	–	–	–
Nc1nc(-c2ncco2)c2nnn(Cc3ccccc3F)c2n1	0.041 µM	0.599 µM	0.836 µM	2.11 µM	–	–	–	–
Nc1nc(-c2nccs2)c2nnn(Cc3ccccc3F)c2n1	0.0085 µM	0.553 µM	0.271 µM	2.2 µM	–	30 µM (≈ 9.82 µg/mL)	inactive	inactive
Cc1csc(-c2nc(N)nc3c2nnn3Cc2ccccc2F)n1	0.0022 µM	0.203 µM	0.053 µM	1.26 µM	–	–	–	–
Nc1nc(-c2ccco2)c2nnn(Cc3ccc4[nH]ccc4c3)c2n1	0.0011 µM	0.027 µM	0.059 µM	0.606 µM	–	–	–	–
Nc1nc(-c2cncs2)c2nnn(Cc3ccccc3F)c2n1	0.031 µM	0.894 µM	0.423 µM	1.78 µM	–	–	–	–
Nc1nc(-c2cccs2)c2nnn(Cc3ccccc3F)c2n1	0.0082 µM	0.154 µM	0.248 µM	0.871 µM	–	–	–	–
Cc1cnc(-c2nc(N)nc3c2nnn3Cc2ccccc2F)s1	0.0085 µM	0.086 µM	0.199 µM	0.338 µM	–	–	–	–
Nc1nc(-c2ccco2)c2nnn(Cc3ccc4[nH]nnc4c3)c2n1	0.0119 µM	0.291 µM	0.134 µM	3.01 µM	–	–	–	–
Nc1nc(-c2ccco2)c2nnn(Cc3ccc4[nH]ncc4c3)c2n1	0.0086 µM	0.19 µM	0.206 µM	2.43 µM	–	–	–	–
Nc1nc(-c2ccco2)c2nn[nH]c2n1	0.194 µM	3.62 µM	–	–	Stable	30 µM (≈ 6.07 µg/mL)	inactive	inactive

Second part, led by results:

Ki (Adenosine receptor A2a)	Ki (Adenosine receptor A1)	Ki (Adenosine receptor A2b)	Ki (Adenosine receptor A3)	Stability (Liver microsomes)	solubility [1]	Compound	Activity (Mus musculus)	Activity (Rattus norvegicus)
0.022 µM	1.13 µM	0.937 µM	2.47 µM	Stable	30 µM (≈ 11.7 µg/mL)	CC(C)N(C)C(=O)c1cccc(Cn2nnc3c(-c4ccco4)nc(N)nc32)c1	inactive	inactive
0.0023 µM	0.076 µM	0.16 µM	0.269 µM	–	–	Nc1nc(-c2ccco2)c2nnn(Cc3cccc(Cl)c3)c2n1	–	–
0.0037 µM	0.231 µM	0.646 µM	0.844 µM	Stable	30 µM (≈ 10.1 µg/mL)	Nc1nc(-c2ccco2)c2nnn(Cc3cccc([N+](=O)[O-])c3)c2n1	inactive	inactive
0.004 µM	0.314 µM	0.01 µM	0.491 µM	–	–	Nc1nc(-c2ccco2)c2nnn(Cc3cccc(O)c3)c2n1	–	–
0.0054 µM	0.319 µM	0.741 µM	0.34 µM	–	–	COc1ccccc1Cn1nnc2c(-c3ccco3)nc(N)nc21	–	–
0.832 µM	4.14 µM	2.11 µM	3.81 µM	–	–	Nc1nc(-c2ccco2)c2nnn(Cc3cccc(C(=O)O)c3)c2n1	–	–
0.0019 µM	0.083 µM	0.122 µM	0.285 µM	Stable	30 µM (≈ 8.77 µg/mL)	Nc1nc(-c2ccco2)c2nnn(Cc3ccccc3)c2n1	inactive	inactive
0.0039 µM	0.132 µM	0.63 µM	0.693 µM	–	–	N#Cc1cccc(Cn2nnc3c(-c4ccco4)nc(N)nc32)c1	–	–
0.0018 µM	0.077 µM	0.643 µM	0.563 µM	–	–	COc1cccc(Cn2nnc3c(-c4ccco4)nc(N)nc32)c1	–	–
0.0022 µM	0.1 µM	0.259 µM	0.736 µM	–	–	Nc1nc(-c2ccco2)c2nnn(Cc3cccc(C(F)(F)F)c3)c2n1	–	–
0.0007 µM	0.12 µM	0.043 µM	1.07 µM	–	–	Nc1nc(-c2ccco2)c2nnn(Cc3ccc(N)c(F)c3)c2n1	–	–
0.0016 µM	0.249 µM	0.084 µM	1.36 µM	–	–	Nc1nc(-c2ccco2)c2nnn(Cc3ccc(N)c(O)c3)c2n1	–	–
0.0041 µM	0.105 µM	0.907 µM	1.17 µM	Stable	30 µM (≈ 10.5 µg/mL)	COC(=O)c1cccc(Cn2nnc3c(-c4ccco4)nc(N)nc32)c1	–	–
0.003 µM	0.045 µM	0.254 µM	0.36 µM	–	–	Cc1cccc(Cn2nnc3c(-c4ccco4)nc(N)nc32)c1	–	–
